Reference: ChEMBL document CHEMBL3392953, “Synthesis and biological evaluation of furanoallocolchicinoids” (J Med Chem, 2015)

Key:
[1] = tested on: ASPC1; assay: Cytotoxicity against human AsPC1 cells after 72 hrs by MTT assay; type: functional, cell-based; details: ASPC1, 72 h
Procedure, shortened: (§1)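 Cells seeded at 3x10^5 cells/mL 24 h before assay (HEK293, AsPC-1 in DMEM; Jurkat, W1308 in RPMI-1640; 10% FCS, 2-ME). Tenfold dilutions from […] to 1 nM added; untreated cells as controls. 72 h incubation, MTT 250 µg/ml added for last 6 h, formazan dissolved in DMSO, OD read. IC50 from titration curves; inhibition index = 1 − OD(treated)/OD(control).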

[2] = tested on: HEK293; assay: Cytotoxicity against HEK293 cells after 72 hrs by MTT assay; type: functional, cell-based; details: Homo sapiens, HEK293, 72 h; procedure, shortened: as §1
[3] = tested on: Jurkat; assay: Cytotoxicity against human Jurkat cells after 72 hrs by MTT assay; type: functional, cell-based; procedure, shortened: as §1
[4] = Cytotoxicity against mouse W1308 cells after 72 hrs by MTT assay; type: functional, cell-based; details: W1308, 72 h; procedure, shortened: as §1
[5] = Induction of apoptosis in mouse W1308 cells assessed as pre-apoptotic cells level at 200 nM after 48 hrs by 3,3'-dihexyloxacarbocyanine iodide and propidium iodide staining based flow cytometry (reference value: 17%); type: functional
[6] = Induction of apoptosis in mouse W1308 cells assessed as apoptotic cells level at 200 nM after 48 hrs by 3,3'-dihexyloxacarbocyanine iodide and propidium iodide staining based flow cytometry (reference value: 11%); type: functional
[7] = tested on: ASPC1; assay: Growth inhibition of human AsPC1 cells at 100 uM after 72 hrs by MTT assay; type: functional; details: ASPC1, 72 h, read-out: GI
[8] = tested on: HEK293; assay: Growth inhibition of HEK293 cells at 100 uM after 72 hrs by MTT assay; type: functional; details: Homo sapiens, HEK293, 72 h; read-out: GI
[9] = tested on: Jurkat; assay: Growth inhibition of human Jurkat cells at 100 uM after 72 hrs by MTT assay; type: functional; details: read-out: GI
[10] = Growth inhibition of mouse W1308 cells at 100 uM after 72 hrs by MTT assay; type: functional; details: W1308, 72 h, read-out: GI
[11] = tested on: Mus musculus; assay: Toxicity in C57BL/6 mouse assessed as interphase microtubule de-stabilizing activity by measuring leakage of rhodamine through the gut at 1 mg/kg, iv co-administered with rhodamine B by fluorimetry; type: organism-based; design: dose 1 mg/kg, route intravenous; details: in vivo
Procedure, shortened: (§2)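 Intact mice, 6–8 wk, 3 per group; compound dissolved in DMSO at 20 mM, 4 µl diluted into 200 µl saline (1 mg/kg), mixed with 50 µl rhodamine B, single i.v. injection; controls DMSO plus rhodamine B. Killed 4 h later; organs cut, extracted in 0.3N acid in ethanol 2 h at 37 °C, centrifuged, supernatant fluorescence read with 540 nm filter.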

[12] = tested on: Mus musculus; assay: Toxicity in C57BL/6 mouse assessed as interphase microtubule de-stabilizing activity by measuring influx of rhodamine in to heart at 1 mg/kg, iv co-administered with rhodamine B by fluorimetry; type: organism-based; design: dose 1 mg/kg, route intravenous; details: in vivo; procedure, shortened: as §2
[13] = tested on: Mus musculus; assay: Toxicity in C57BL/6 mouse assessed as interphase microtubule de-stabilizing activity by measuring influx of rhodamine in to spleen at 1 mg/kg, iv co-administered with rhodamine B by fluorimetry; type: organism-based; design: dose 1 mg/kg, route intravenous; details: in vivo; procedure, shortened: as §2

Work on `COc1cc2c(c(OC)c1OC)-c1ccc3c(ccn3C)c1C(=O)CC2` yielded an IC50 [1] of under 0.02 µM, an IC50 [2] of under 0.02 µM and an IC50 [3] of under 0.02 µM. The IC50 [4] was under 0.02 µM, the Activity [5] was 20% and the Activity [6] was 29%.
For `COc1cc2c(c(OC)c1OC)-c1cc3cc(COC(C)=O)oc3cc1[C@@H](NC(C)=O)CC2`, the IC50 [1] was 2 µM, the IC50 [2] was 1 µM and the IC50 [3] was 1 µM. It also gave an IC50 [4] of 1 µM, an inhibition of growth at 100 µM [7] of 50% and an inhibition of growth at 100 µM [8] of 50%. It also gave an inhibition of growth at 100 µM [9] of 50% and an inhibition of growth at 100 µM [10] of 50%.
In the case of `COc1cc2c(c(OC)c1OC)-c1cc3cc(C4(O)CCCC4)oc3cc1[C@@H](NC(C)=O)CC2`, the IC50 [1] is reported as 20 µM, the IC50 [2] is reported as 4 µM and the IC50 [3] is reported as 4 µM. It also gave an IC50 [4] of 8 µM, an inhibition of growth at 100 µM [7] of 50% and an inhibition of growth at 100 µM [8] of 50%. The inhibition of growth at 100 µM [9] was 50% and the inhibition of growth at 100 µM [10] was 50%.
Work on `COC(=O)CCCCCCCCc1cc2cc3c(cc2o1)[C@@H](NC(C)=O)CCc1cc(OC)c(OC)c(OC)c1-3` yielded an IC50 [1] of over 100 µM, an IC50 [2] of over 100 µM and an IC50 [3] of over 100 µM. It also gave an IC50 [4] of over 100 µM.
`COc1cc2c(c(OC)c1OC)-c1cc3cc(-c4ccccn4)oc3cc1[C@@H](NC(C)=O)CC2` gave an IC50 [1] of 20 µM, an IC50 [2] of 20 µM and an IC50 [3] of 20 µM. The IC50 [4] was 10 µM.
For `COc1cc2c(c(OC)c1OC)-c1ccc(OC)c(=O)cc1[C@@H](NC(C)=O)CC2` [COLCHICINE], the Activity [11] was “Toxic”, the Activity [12] was “Toxic” and the Activity [13] was “Toxic”.
